Rows were chosen to be rich in hits. Some 2.6% of all compounds tested hit in one or more screens of this group.
IMP-1 inhibitor: blocks Pseudomonas aeruginosa IMP-1 metallo-beta-lactamase | purified IMP-1, nitrocefin hydrolysis, epi-absorbance fluorescence | inhibition, % at 5.6 µM | actives 0.45% (n = 290,000);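 active = inhibition above the mean plus 3 SD of all compounds in the same screening run, cut at about 4.5% in these data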;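 also: 0% = IMP-1 with DMSO and 100% = DMSO wells lacking enzyme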
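System: Purified IMP-1 | Read-out basis: Percent enzyme inhibition | Controls: IMP-1 with DMSO as 0%, enzyme-free DMSO as 100% | Replicates: One well per compound | Doses: 5.6 µM nominal single concentration | Detection: Epi-absorbance fluorescence, 480 nm excitation, 530 nm emission | Incubation: 25 °C, 15 min preincubation, 25 min reaction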
Runt-SMMHC FRET: Runt domain-CBFb-SMMHC interaction inhibition; actives 0.74% (n = 220,000); AID 1434; Cerulean-Runt/Venus-CBFb-SMMHC FRET ratio 530/480, 1 h; Q01196+Q13951; inhibition, % at 20 µM;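 active = mean inhibition across duplicate retests at 20 µM reaching about 50%, limit read from the data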;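 also: 0% = DMSO wells and 100% = wells with excess untagged CBFb-SMMHC; inhibitors lower the FRET ratio by blocking Runt binding to CBFb-SMMHC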
Target sequence (Q01196 whole entry, looked up, the tested form may be a part): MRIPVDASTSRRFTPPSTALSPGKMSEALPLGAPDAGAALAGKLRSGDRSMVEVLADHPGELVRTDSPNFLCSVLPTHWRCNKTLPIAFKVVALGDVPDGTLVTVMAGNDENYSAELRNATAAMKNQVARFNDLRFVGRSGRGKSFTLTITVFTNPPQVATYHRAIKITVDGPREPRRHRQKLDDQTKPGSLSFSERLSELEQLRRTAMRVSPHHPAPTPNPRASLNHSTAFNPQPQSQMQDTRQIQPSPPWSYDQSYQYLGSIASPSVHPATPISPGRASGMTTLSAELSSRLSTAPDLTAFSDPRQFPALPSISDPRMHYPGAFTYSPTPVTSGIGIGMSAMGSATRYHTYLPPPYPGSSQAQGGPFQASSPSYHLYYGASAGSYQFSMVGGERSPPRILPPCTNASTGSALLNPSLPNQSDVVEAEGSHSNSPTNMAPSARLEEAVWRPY
Target sequence (Q13951 whole entry, looked up, the tested form may be a part): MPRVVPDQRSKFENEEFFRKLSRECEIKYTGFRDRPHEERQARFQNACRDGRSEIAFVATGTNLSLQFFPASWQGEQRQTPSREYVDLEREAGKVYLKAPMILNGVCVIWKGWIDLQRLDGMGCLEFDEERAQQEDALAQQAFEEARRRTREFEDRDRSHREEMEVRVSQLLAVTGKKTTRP
VIM-2 inh: blocks Pseudomonas aeruginosa VIM-2 metallo-beta-lactamase. inhibition, % at 5.6 µM. purified VIM-2, nitrocefin hydrolysis, epi-absorbance fluorescence. actives 0.89% (n = 290,000). AID 1527;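 active = inhibition above the mean of all tested compounds plus 3 SD, cutoff set per screening run, cut at about 7.5% in these data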;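 also: red hydrolysis product quenches plate fluorescence so inhibitors raise well fluorescence; 0% = enzyme with DMSO and 100% = DMSO without enzyme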
Runt-CBFb FRET: inhibitors of human RUNX1 Runt domain binding to CBFb; Cerulean-Runt/Venus-CBFb FRET ratio 530/480, 1 h; Q01196+Q13951; inhibition, % at 20 µM; actives 0.46% (n = 220,000); AID 1496;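 active = inhibition over about 50% at 20 µM in the single-dose screen, limit read from the data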;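 also: 0% = DMSO wells and 100% = excess unlabeled CBFb competitor control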
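Measured by: fluorescence energy transfer, 422 nm excitation, 530/480 nm emission; Assay system: Cerulean-Runt domain; Medium: Tris pH 7.5 buffer with BSA; Measure: loss of energy transfer signal; Controls: 5 µM unlabeled CBFb as full-inhibition high control; Incubation: protein complex preformed 1 h, compound exposure 1 h, room temperature, dark.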
RanGTP-Impb inh: inhibitors of RanGTP-importin-beta interaction, primary screen, biochemical, FRET, CFP-Ran, YFP-importin-beta, homogeneous. cell-free CFP-Ran/YFP-importin-beta FRET ratio. inhibition, % (concentration not given with the values). actives 1.1% (n = 300,000). AID 2216;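 active = more than half of the replicate wells show a fall in the fluorescence ratio signal beyond about 16%, limit read from the data, passing the limit was not always enough; inconclusive = exactly half of the replicate wells pass the set limit; inactive = fewer than half of replicates pass the limit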;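 also: 0% = DMSO wells and 100% = Ran loaded with GDP instead of GTP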
The depositor's hits bear a star.

`Cc1ccc(O)c(N=Cc2cc(Cc3ccccc3)cc([N+](=O)[O-])c2O)c1` gave IMP-1 inhibitor 11*, Runt-SMMHC FRET -15, VIM-2 inh -2, Runt-CBFb FRET 15 and RanGTP-Impb inh -1.
For COc1ccc(N2CCN(S(=O)(=O)CCNC(=O)COc3ccccc3C)CC2)cc1 the results were RanGTP-Impb inh 1.
`Oc1ccc2ccccc2c1/C=N/n1cnnc1` gave IMP-1 inhibitor -1, Runt-SMMHC FRET 116*, VIM-2 inh -1, Runt-CBFb FRET 67* and RanGTP-Impb inh 3.
`CCOC(=O)c1cc2c(=O)n3ccccc3nc2n(CCCOC)c1=NC(=O)c1cccnc1` gave IMP-1 inhibitor -1, Runt-SMMHC FRET 88*, VIM-2 inh 2, Runt-CBFb FRET 133* and RanGTP-Impb inh 46*.
Screening CC(C)(C)NCC(O)CON=C1c2ccccc2-c2ccccc21 (stereo not drawn) returned IMP-1 inhibitor 1, Runt-SMMHC FRET 1, VIM-2 inh 7.8*, Runt-CBFb FRET 1 and RanGTP-Impb inh 9.
Cc1cc2cc(CN(Cc3cccs3)C(=S)NCc3ccco3)c(=O)[nH]c2cc1C was read as IMP-1 inhibitor -1, Runt-SMMHC FRET 21, VIM-2 inh 8.6*, Runt-CBFb FRET 28 and RanGTP-Impb inh 1.
For CCCC(=O)Nc1nn(C)c2nc3ccc(C)cc3cc12 the results were IMP-1 inhibitor -1, VIM-2 inh 0 and RanGTP-Impb inh inconclusive.
CCOc1ccc(NC(=O)CCC(=O)O)cc1 was read as IMP-1 inhibitor 0, Runt-SMMHC FRET 0, VIM-2 inh 1, Runt-CBFb FRET 2 and RanGTP-Impb inh 24*.
`COc1ccc(C(=O)c2sc3nc(-c4ccc(OC)cc4)ccc3c2N)cc1` gave IMP-1 inhibitor -1, Runt-SMMHC FRET -3, VIM-2 inh 0, Runt-CBFb FRET -6 and RanGTP-Impb inh 23*.
`O=C(CCCn1c(=S)[nH]c2cc3c(cc2c1=O)OCO3)NCc1ccccc1Cl` gave IMP-1 inhibitor 14*, VIM-2 inh -4 and RanGTP-Impb inh 0.
`Nc1c(C(=O)OCC2CCCO2)c2nc3ccccc3nc2n1C1CCCC1` (stereo not drawn) gave IMP-1 inhibitor -2, Runt-SMMHC FRET 85*, VIM-2 inh 0, Runt-CBFb FRET 33 and RanGTP-Impb inh 13.
Screening CCN(CC)CCCNC(=O)c1cc(Cl)c(NC(=O)C2=C(C)OCCS2)cc1OC returned IMP-1 inhibitor -2, VIM-2 inh 11* and RanGTP-Impb inh -1.
CC[C@H](C)/C=C(C)/C=C/C1=CC2=CC(=O)[C@]3(C)OC(=O)[C@@H](C(C)=O)[C@@H]3C2=CO1 was read as IMP-1 inhibitor -1, Runt-SMMHC FRET 85*, VIM-2 inh -3, Runt-CBFb FRET 8 and RanGTP-Impb inh 55*.
`O=C(CCc1cccc(Cl)c1)N1CCCC(Nc2ccccc2)C1` (stereo not drawn) gave IMP-1 inhibitor 0, VIM-2 inh -2 and RanGTP-Impb inh -1.
CC(SCc1ccccc1)C(=O)Nc1ccccc1F (stereo not drawn) was read as IMP-1 inhibitor -4, VIM-2 inh 0 and RanGTP-Impb inh 1.
Screening COc1cc(-c2c(C#N)c(N)nc(SCc3ccncc3)c2C#N)cc(OC)c1OC returned IMP-1 inhibitor -4, Runt-SMMHC FRET 4, VIM-2 inh -3, Runt-CBFb FRET -3 and RanGTP-Impb inh 8.
`COC(=O)c1c(C)c2c(C)cc3ccccn3c-2c1C(=O)OC` gave IMP-1 inhibitor 1, Runt-SMMHC FRET -34, VIM-2 inh 5, Runt-CBFb FRET -9 and RanGTP-Impb inh -1.
Cc1ccc(NC(=S)NCCc2ccccc2)c(C)c1 was read as IMP-1 inhibitor -2, Runt-SMMHC FRET 1, VIM-2 inh -5, Runt-CBFb FRET -1 and RanGTP-Impb inh 2.
CCOC(=O)c1c(-c2ccccc2)oc2ccc(OCC(=O)NNC(=O)CCC(=O)O)cc12 was read as IMP-1 inhibitor -6, VIM-2 inh -2 and RanGTP-Impb inh -3.
Screening C=CCOc1ccccc1C1C2=C(CC(C)(C)CC2=O)Nc2c1c(=O)n(C)c(=O)n2C (stereo not drawn) returned IMP-1 inhibitor -2, Runt-SMMHC FRET 46, VIM-2 inh -3, Runt-CBFb FRET 24 and RanGTP-Impb inh 2.
Screening COc1cc(NC(=O)Nn2cnnc2)cc(OC)c1OC returned IMP-1 inhibitor -3, VIM-2 inh -2 and RanGTP-Impb inh 1.
For O=C(CNC(=O)c1cccs1)N=Nc1c(O)[nH]c2ccc([N+](=O)[O-])cc12 the results were IMP-1 inhibitor -2, VIM-2 inh -1 and RanGTP-Impb inh -2.
Cc1ccc2ccccc2c1NC(=O)c1ccco1 was read as IMP-1 inhibitor -3, VIM-2 inh -4 and RanGTP-Impb inh 1.
`COc1ccc2nc3ccccc3nc2c1N` gave IMP-1 inhibitor -3, Runt-SMMHC FRET -1, VIM-2 inh -1, Runt-CBFb FRET 20 and RanGTP-Impb inh 1.
For COc1ccc(NC(=O)N2CCCC(c3ccccc3)C2)cc1 (stereo not drawn) the results were IMP-1 inhibitor -2, VIM-2 inh -2 and RanGTP-Impb inh 1.
For CC(=O)Oc1ccc(-c2csc(Nc3cccnc3)n2)cc1 the results were IMP-1 inhibitor 2, Runt-SMMHC FRET 1, VIM-2 inh 1, Runt-CBFb FRET -1 and RanGTP-Impb inh -5.
`O=C1C(=O)N(CCN2CCOCC2)C(c2ccccn2)/C1=C(/O)c1ccc(F)cc1` (stereo not drawn) gave IMP-1 inhibitor -2, Runt-SMMHC FRET 4, VIM-2 inh -3, Runt-CBFb FRET 5 and RanGTP-Impb inh 19*.
Screening O=C(Cc1cc(=O)[nH][nH]1)N/N=C/c1c(F)cccc1Cl returned IMP-1 inhibitor -1, Runt-SMMHC FRET 3, VIM-2 inh 0, Runt-CBFb FRET 1 and RanGTP-Impb inh -3.
Screening Cc1nc2ccccc2c(=O)n1CCCN1CCOCC1 returned IMP-1 inhibitor -1, Runt-SMMHC FRET -1, VIM-2 inh -1, Runt-CBFb FRET 0 and RanGTP-Impb inh 0.
For COc1ccccc1Oc1ccc2c(c1)C(=O)N(c1ccc(Br)c3cccnc13)C2=O the results were IMP-1 inhibitor 4.9*, Runt-SMMHC FRET 0, VIM-2 inh -1, Runt-CBFb FRET 0 and RanGTP-Impb inh 8.
COC(=O)c1c(C(=O)OC)c(-c2ccc(Cl)c(Cl)c2)n2c1CCC2 was read as IMP-1 inhibitor 0, Runt-SMMHC FRET 1, VIM-2 inh 1, Runt-CBFb FRET -5 and RanGTP-Impb inh 0.
`Nc1cccc2c1C(=O)N(Cc1cccc(Cl)c1)C2=O` gave IMP-1 inhibitor -1, Runt-SMMHC FRET 93*, VIM-2 inh -2, Runt-CBFb FRET 3 and RanGTP-Impb inh -3.
For CC(CN1C(C)CCCC1C)OC(=O)c1cccc(Br)c1 (stereo not drawn) the results were IMP-1 inhibitor -4, VIM-2 inh -1 and RanGTP-Impb inh -2.

Compound activity as filed in PubChem.
